Columns and labels:
[1] = target: T1, Prostaglandin E synthase (Homo sapiens) (UniProt O14684); experiment: Inhibition of human recombinant microsomal PGES-1 expressed in freestyle 293-f cells assessed as conversion of PGH2 to PGE2 at 10 uM after 15 mins by enzyme immunoassay; format: cell-based
T1 sequence (whole entry): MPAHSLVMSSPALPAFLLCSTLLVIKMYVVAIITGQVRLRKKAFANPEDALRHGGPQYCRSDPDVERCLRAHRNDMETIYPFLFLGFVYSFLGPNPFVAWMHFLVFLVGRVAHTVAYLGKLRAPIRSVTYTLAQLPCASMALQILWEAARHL
How it was run: (§1)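 Reaction in 0.2 M sodium phosphate pH 7.2 stock with 0.1 M GSH stock. Enzyme and inhibitor preincubated 15 min at room temperature, then started with cold PGH2 (1 μM final) on ice. Stopped after 30 s with SnCl2 in ethanol. PGE2 measured by enzyme immunoassay against an enzyme-free blank.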

Prostaglandin E synthase [2] = target: T2, Prostaglandin E synthase (Homo sapiens, UniProt O14684); experiment: Inhibition of microsomal PGES
T2 sequence (O14684 whole entry): T1 sequence (whole entry)
How it was run: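 Compound was preincubated with enzyme for 15 min at room temperature. PGH2 (1 μM final) was added on ice, and the reaction was stopped after 30 s with SnCl2. PGE2 was measured by EIA against an enzyme-free blank.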

Prostaglandin E synthase [3] = target: T2, Prostaglandin E synthase; experiment: Inhibition of human recombinant microsomal PGES-1 expressed in freestyle 293-f cells assessed as conversion of PGH2 to PGE2 after 15 mins by enzyme immunoassay; format: cell-based; how it was run: as §1

Row | inhibition [1] | IC50 (Prostaglandin E synthase [3]) | SMILES | IC50 (Prostaglandin E synthase [2])
1 | 31% | – | CC(=O)NC(Cc1ccc(C)cc1)C(=O)NC(Cc1ccc(F)cc1)C(=O)N1CCC(OCc2ccccc2)CC1CCCNC(=N)N (centres undefined) | –
2 | – | – | CC1=C(CC(=O)O)c2cc(F)ccc2/C1=C\c1ccc([S+](C)[O-])cc1 (centres undefined) | 80 µM
3 | 10% | – | CCN1C(=O)C2Cc3c([nH]c4ccccc34)C(c3ccc(Cl)cc3)N2C1=O (centres undefined) | –
4 | – | – | CS(=O)(=O)Nc1ccc([N+](=O)[O-])cc1OC1CCCCC1 [NS-398] | 20 µM
5 | 83% | 3.5 µM | COCCN(c1ccc(/C=C2\S/C(=N\c3ccccc3)N(C(C)C(=O)O)C2=O)cc1)c1ccccc1OC (centres undefined) | –
6 | 39% | – | CCOC(=O)Cn1c(=O)c2c(nc3n2CCCN3c2ccc(OCC)cc2)n(C)c1=O | –
7 | 39% | – | Cc1c(C(=O)O)ccc2c1NC(c1ccc(OCC#N)cc1)C1CC=CC21 (centres undefined) | –
8 | 50% | – | N#CCC(=O)N/N=C(\c1nc2ccc(Cl)cc2nc1O)C(O)c1ccc(Cl)cc1 (centres undefined) | –
9 | 43% | – | CC1(C)C(c2ccc(Cl)cc2)N(O)C2(CCCCC2=O)N1O (centres undefined) | –
10 | 20% | – | O=C(O)CSc1nc2sc3c(c2c(=O)n1Cc1ccccc1)CCCCC3 | –
11 | 16% | – | CC1CCc2c(sc3ncnc(SC(C)C(=O)O)c23)C1 (centres undefined) | –

Row | SMILES | inhibition [1] | IC50 (Prostaglandin E synthase [3]) | IC50 (Prostaglandin E synthase [2])
12 | O=[N+]([O-])c1cc2c(c([N+](=O)[O-])c1)Nc1ccccc1N=C2c1ccc(Cl)cc1 | 26% | – | –
13 | O=[N+]([O-])C(/C=C(\Cl)[N+](=O)[O-])=C(N1CCCCC1)N1CCCCC1 | 15% | – | –

Source: ChEMBL document CHEMBL1828529, “Novel human mPGES-1 inhibitors identified through structure-based virtual screening” (Bioorg Med Chem, 2011)
